Source: PubChem
Rows were chosen to be rich in hits. Some 3.1% of all compounds tested hit in one or more screens of this group.
IMP-1 inh: inhibitors of Pseudomonas aeruginosa IMP-1 metallo-beta-lactamase | purified IMP-1, nitrocefin hydrolysis, epi-absorbance fluorescence | inhibition, % at 5.6 µM | actives 0.45% (n = 290,000) | AID 1556;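 active = inhibition above the mean plus 3 SD of all compounds in the same screening run, cut at about 4.5% in these data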
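assay system = purified recombinant IMP-1 metallo-beta-lactamase enzyme | schedule = 15 min preincubation plus 25 min reaction at 25 °C | signal = Epi-absorbance fluorescence, 480 nm excitation, 530 nm emission | read-out basis = percent inhibition from optical density relative to buffer-blank wells | controls = IMP-1 with DMSO as 0%, enzyme-free DMSO as 100%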
HCV NS3 hel inh: inhibitors of Hepatitis C virus NS3 helicase; NS3 helicase DNA unwinding, Cy5 molecular beacon fluorescence; inhibition, % at 10.9 µM; actives 0.56% (n = 290,000);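 active = inhibition above the mean of all tested compounds plus 3 SD, set per campaign, cut at about 35% in these data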
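System: HCV NS3 helicase fragment; control set: DMSO and thioflavine S; technique: Cy5 fluorescence at 0 and 60 min, beacon hairpin quenching; reagent: beacon DNA duplex substrate plus ATP; replicates: singlicate; schedule: 1 h reaction at 25 °C, ATP-initiated; medium: MOPS buffer pH 6.5 with MgCl2, DTT, Tween20, BSA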
SUMO HTRF inh: inhibitors of human SUMOylation (UBC9) | P63279 | HTRF SUMOylation assay, SAE1/SAE2 + UBC9, in vitro | AID 2006 | inhibition, % at 35 µM | actives 0.36% (n = 290,000); in the data active = inhibition above about 50%, passing the limit was not always enough
Target sequence (P63279 whole entry, looked up): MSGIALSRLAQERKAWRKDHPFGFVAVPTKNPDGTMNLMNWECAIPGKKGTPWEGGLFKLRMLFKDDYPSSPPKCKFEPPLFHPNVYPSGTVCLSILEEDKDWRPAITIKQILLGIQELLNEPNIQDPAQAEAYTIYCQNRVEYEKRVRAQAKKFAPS
VIM-2 inh: inhibitors of Pseudomonas aeruginosa VIM-2 metallo-beta-lactamase | purified VIM-2, nitrocefin hydrolysis, epi-absorbance fluorescence | inhibition, % at 5.6 µM | actives 0.89% (n = 290,000) | AID 1527;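 active = inhibition above the mean of all tested compounds plus 3 SD, cutoff set per screening run, cut at about 7.5% in these data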;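 note: red hydrolysis product quenches plate fluorescence so inhibitors raise well fluorescence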
PHOSPHO1 block: blocks human PHOSPHO1 phosphatase activity | Q8TCT1 | recombinant PHOSPHO1, absorbance phosphatase assay | inhibition, % at 13.3 µM | actives 1.1% (n = 290,000) | AID 1565; in the data active = inhibition above about 60%
Target sequence (Q8TCT1 whole entry, looked up): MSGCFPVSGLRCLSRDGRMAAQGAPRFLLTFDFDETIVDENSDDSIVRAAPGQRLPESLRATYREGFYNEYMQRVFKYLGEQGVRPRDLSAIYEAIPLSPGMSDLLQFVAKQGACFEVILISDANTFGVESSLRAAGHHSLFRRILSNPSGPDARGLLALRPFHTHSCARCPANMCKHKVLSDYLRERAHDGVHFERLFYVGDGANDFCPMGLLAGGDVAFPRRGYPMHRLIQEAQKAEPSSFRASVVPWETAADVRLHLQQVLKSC
core dimer inh: HCV core protein dimerization inhibition; TR-FRET GST/Flag-core106 dimerization, 1536-well; actives 0.33% (n = 300,000); AID 1899; inhibition, % at 5 µM;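 active = inhibition above the mean of all tested compounds plus 3 SD, set per screening campaign, cut at about 45% in these data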
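Assay system: GST-tagged and Flag-tagged HCV core protein residues 1-106 / Times: compound-protein-antibody incubation 4 h at 22.5 °C / Signal: time-resolved FRET, ex 340 nm, em 617 and 671 nm / Evaluation: % inhibition based on acceptor/donor emission ratio / Benchmarks: wells lacking GST-core106 and wells with excess unlabelled core106 / Repeats: singlicate, one well per compound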
Large screens that a line does not name were inactive; ! = not active in a repeat.

O=C(CCCn1c(=O)[nH]c2ccccc2c1=O)NC1CCCCCC1	none
COc1ccc(N(C(=O)c2ccco2)C(C(=O)NC2CCCC2)c2ccc(N3CCOCC3)cc2)c(OC)c1 (stereo unspecified)	none
CCn1c(SCC(=O)Nc2cccc(OC)c2)nnc1-c1ccc(Cl)cc1	PHOSPHO1 block 74
CCn1ncc(S(=O)(=O)NCc2ccccc2Cl)c1C	none (no result: PHOSPHO1 block)
COc1ccccc1/C=C1\SC(=S)N(C(C(=O)O)c2ccccc2)C1=O (stereo unspecified)	VIM-2 inh 9.4
Cn1nc(OCC(=O)O)cc1C(F)(F)F	none
CCCn1cnc2cc(NC(=O)c3ccco3)ccc21	PHOSPHO1 block 62.8
CC(=O)c1ccc(N2CCN(c3ccc4cc(S(=O)(=O)N5CCC(C)CC5)ccc4n3)CC2)cc1	IMP-1 inh 12
O=C1CSC2(N1)C1CC3CC(C1)CC2C3 (stereo unspecified)	none
Cc1ccc2cc(C#N)c(NCCNC(=S)NCCCN(C)C)nc2c1C	PHOSPHO1 block 64
Cc1nc(-c2ccc(S(=O)(=O)NCc3cccnc3)s2)cs1	none
Cc1cc(N2C(=O)CC(C(C)c3ccccc3)C2=O)no1 (stereo unspecified)	none
CCCc1cc(=O)oc2cc(OCC(=O)NCc3cccs3)ccc12	none
CCc1nnc(NCC(=O)N2CCc3ccccc32)s1	PHOSPHO1 block 69.2, core dimer inh 88.2
O=C(N/N=C/c1ccc(F)cc1)c1cc(-c2ccco2)nc2ccccc12	HCV NS3 hel inh 39, core dimer inh 69 (no result: SUMO HTRF inh)
O=[N+]([O-])c1ccc(Sc2ccccc2Cl)nc1	PHOSPHO1 block 96.9
CCN(CC)c1ccc(NC(=O)COc2ccc(C)cc2)cc1	PHOSPHO1 block 81
CCOc1ccc(CCNC(=O)COC(=O)c2cc(OC)c(OC)cc2[N+](=O)[O-])cc1OCC	none (no result: IMP-1 inh, HCV NS3 hel inh, SUMO HTRF inh, VIM-2 inh, PHOSPHO1 block)
Cc1ccccc1OCC(=O)OCC(=O)Nc1ccc(S(N)(=O)=O)cc1	none
FC(F)(F)c1ccccc1NC(=S)Nc1cccc2cnccc12	none (no result: core dimer inh)
CC/C(=C\C(=O)c1cccnc1)Nc1ccc(C)c(C)c1	PHOSPHO1 block 96.2
CC(C)c1ccccc1NC(=O)COC(=O)c1cccnc1	none
COc1cccc(-n2c(C)c3c(OC)cccc(=O)c3c2C)c1	core dimer inh 52
CCc1ccc(C(=O)COC(=O)c2ccc(Cl)nc2)cc1	none
Cc1ccc(CCC(=O)Nc2ccccc2C(=O)O)o1	none
Cc1ccc(C)c(OCc2nnc(N)s2)c1	PHOSPHO1 block 72
COCCn1c(SCc2cccc(F)c2)nc2cc(C(=O)OC)ccc2c1=O	none (no result: core dimer inh)
COc1ccc2[nH]c(=O)c(CN(C(=O)c3cccnc3)c3ccccc3C)cc2c1	none
CC(C)(C)NC(=O)CSc1nc2ccccc2n1-c1ccccc1	PHOSPHO1 block 62
O=S(=O)(CCSc1nc2ccccc2s1)c1nc2ccccc2s1	PHOSPHO1 block 76
Cc1ccc(S(=O)(=O)N2CCC(=O)N2)cc1	VIM-2 inh 8.6
Nc1c(C(=O)Nc2cccc(F)c2)nnn1-c1ccc2c(c1)OCCO2	IMP-1 inh 17.5
O=C(CSc1ncn[nH]1)c1cccc([N+](=O)[O-])c1	none
CCOC(=O)NNc1ccc2nonc2c1[N+](=O)[O-]	SUMO HTRF inh 77.2
COc1ccc(S(=O)(=O)Nc2c(NC3CCCCC3)c3ccccc3oc2=O)cc1OC	none
Cc1cc(C)c2ccc(C(=O)O)nc2c1O	VIM-2 inh 9.7
COc1ccc(NC(=O)C2CCN(S(=O)(=O)c3cccnc3)CC2)cc1Cl	PHOSPHO1 block 70
O=C(CSc1nc2cc(Cl)ccc2s1)c1ccco1	PHOSPHO1 block 91
O=C(O)C1CSC2c3ccccc3C(=O)N12 (stereo unspecified)	IMP-1 inh 11
O=C(NCc1ccccn1)c1ccc(N2CCCC2)c([N+](=O)[O-])c1	PHOSPHO1 block 63
O=S(=O)(c1ccc(Cl)cc1)N1CCC(N2CCCCCC2)CC1	IMP-1 inh 5.7
OCCC1CN(Cc2nc(-c3ccccc3)cs2)CCN1Cc1ccc(F)cc1 (stereo unspecified)	none
Nc1cc(=O)[nH]c(SCC(=O)N2N=C(c3ccc(Cl)cc3)CC2c2ccco2)n1 (stereo unspecified)	core dimer inh 49
CC(C)c1ccc(-c2c(C#N)c(N)nc(SCC(=O)N3CCCCCC3)c2C#N)cc1	none
CCN(CC)c1ccc(C(=O)O)cc1	none
CNc1ccc(Br)cc(C(=O)/C=C/c2cccc(OC)c2OC)c1=O	IMP-1 inh 6.5
CC(C)(C)c1cc(C2=CSC3=NCCN23)cc(C(C)(C)C)c1O	none
COc1ccc(OC)c(S(=O)(=O)N(C(C)=O)c2ccc3oc(=O)sc3c2)c1	none
CSc1cccc(CN2CCN(CCC(C)C)C(CCO)C2)c1 (stereo unspecified)	none
Cc1cc(NC(=O)CSc2nnc(-c3cccnc3)n2N)no1	PHOSPHO1 block 73.6
O=C1Nc2ccccc2N(O)N1c1cc(-c2ccc(Cl)cc2)[nH]n1	none
S=P(c1ccc(N2CCOCC2)cc1N1CCOCC1)(N1CCOCC1)N1CCOCC1	PHOSPHO1 block 85.4 (no result: IMP-1 inh, HCV NS3 hel inh, VIM-2 inh, core dimer inh)
Cc1ccc(C2CC2c2n[nH]c(=S)n2-c2ccc(C)cc2)cc1 (stereo unspecified)	PHOSPHO1 block 90
O=C1C(=Cc2cccn2-c2ccc(O)cc2)C(=O)c2ccccc21	core dimer inh 60.8
CCOC(=O)c1ccccc1NC(=O)c1ccc2nc[nH]c2c1	none
O=C(c1cc(Cl)nc2ccccc12)N1CCN(S(=O)(=O)c2cccc(F)c2)CC1	none (no result: IMP-1 inh, HCV NS3 hel inh, SUMO HTRF inh, VIM-2 inh, PHOSPHO1 block)
CCOC(=O)C1=C(C)OC(N)=C(C#N)C1c1ccc(C)o1 (stereo unspecified)	none
Cc1ccc(CNC(=O)CN(c2ccc(C)cc2)S(=O)(=O)c2c(C)nn(C)c2C)cc1	none
Nc1[nH]n2c(=O)cc(-c3ccccc3)nc2c1N=Nc1ccc(S(N)(=O)=O)cc1	none
CCN=c1scc(-c2ccco2)n1/N=C/c1ccc(O)cc1	PHOSPHO1 block 80.4
C/C(=N\NC(=O)c1cc(-c2ccco2)nc2ccccc12)c1cccnc1	SUMO HTRF inh 60
COc1ccc(-c2nnc3ccc(SC(C(C)=O)C(C)=O)nn23)cc1OC	PHOSPHO1 block 106
Cc1cccc(C)c1NC(=O)COC(=O)c1ccccc1[N+](=O)[O-]	PHOSPHO1 block 63
O=[N+]([O-])c1ccc(Sc2n[nH]c(-c3ccc(Cl)cc3Cl)n2)nc1	PHOSPHO1 block 67.3
O=C(c1ccccc1-c1ncc[nH]1)N1CCc2c([nH]c3ccccc23)C1c1ccccn1 (stereo unspecified)	none
Cc1cc(C(F)(F)F)n(-c2ccc(N)cc2)n1	none
COc1ccc(C)cc1NC(=O)CN(C)S(=O)(=O)c1ccc2c(c1)CC(C)N2C(C)=O (stereo unspecified)	none (no result: SUMO HTRF inh)
CCC(NS(=O)(=O)c1ccc2c(c1)Cc1cc(S(=O)(=O)NC(CC)C(=O)O)ccc1-2)C(=O)O (stereo unspecified)	none
